Results reported in publication PMC9753181 (ACS Omega, 2022).
“Also recorded” adds a separate entry of the source. Read-outs that look alike come from different tables or passages of the source.

Assays:
SARS-CoV-2 [1] = details: cited from earlier work; for EC50, inhibit SARS-CoV-2 replications in vitro: entry inhibitors
ACE2 = ACE2 expression in Vero E6 cells; type: cell-based; details: 48 h, RNA-seq, western blot
SARS-CoV-2 [2] = details: hamster; cited from earlier work
influenza [3] = details: read-out: Observed EC50, influenza replication; A549 cells; cited from earlier work
influenza [4] = assay: Predicted anti-influenza EC50 by pEC50 = pIC50 + Log Fic; details: A549, read-out: Predicted EC50 (anti-influenza)
SARS-CoV-2 [5] = details: cited from earlier work
[6] = IV injection of RDV, nonhuman primates; cited from earlier work
[7] = IV injection of RDV, mice
[8] = tested on: multidrug resistance-associated protein 4 (MRP4); details: ref 28 (RDV), FDA Office of Clinical Pharmacology Review (GS-441524); cited from earlier work
[9] = IV injection of RDV, rhesus macaques
RdRp of SARS-CoV-2 = details: read-out: IC50, inhibition of RdRp of SARS-CoV-2; active form of RDV; cited from earlier work
SARS-CoV-2 M^pro = SARS-CoV-2 M^pro (Severe acute respiratory syndrome coronavirus 2, UniProt P0DTD1); details: cited from earlier work
SARS-CoV-2 [10] = details: rhesus macaque, cited from earlier work
Calu-3 cells = assay: Cytotoxicity; type: cell-based
Outline: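 Calu-3 cells were grown in medium supplemented with 1% non-essential amino acids and 1% sodium pyruvate at 37 °C, 5% CO2. Cells were seeded and cultured for 24 h, then exposed to test compound for 48 h. CCK8 solution was added at 10% and incubated 15 min to read viability.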

**Q.** With `CCN(CC)CCCC(C)Nc1ccnc2cc(Cl)ccc12` (centres unmarked) [CQ, Chloroquine] as the compound, how does the “EC50, inhibit SARS-CoV-2 replications in vitro” value (SARS-CoV-2 [1]) read?
**A.** low micromolar

**Q.** And the “Drug accumulation with verapamil (P-gp inhibitor)” value (Vero E6 cells)?
**A.** facilitated accumulation

**Q.** With `NC(=O)c1nc(F)c[nH]c1=O` [FAV, Favipiravir] as the compound, how does the ACE2 expression (ACE2) read?
**A.** reduced angiotensin-converting enzyme 2 (ACE2) expression

**Q.** And the EC50 (SARS-CoV-2 [1]; read-out: Observed EC50, SARS-CoV-2 replication, Vero E6)?
**A.** 65 to 400 µM

**Q.** And the Fic (A549 cells)?
**A.** 0.03145

**Q.** And the “Infectious titers in the lung” value (SARS-CoV-2 [2])?
**A.** reduction of infectious titers in the lung

**Q.** What about the EC50 (influenza [3]) of the same compound?
**A.** 3 µM

**Q.** What about the EC50 (influenza [4]) of the same compound?
**A.** 3.2 µM

**Q.** What about the Fic (Vero E6 cells; Vero E6, Fic = fu,cell x Kp) of the same compound?
**A.** 0.03371

**Q.** What about the “Drug accumulation with verapamil (P-gp inhibitor)” value (Vero E6 cells; Vero E6 cells) of the same compound?
**A.** increased FAV accumulation

**Q.** For `N#C[C@@]1(c2ccc3c(N)ncnn23)O[C@H](CO)[C@@H](O)[C@H]1O` [GS-441524], which “SARS-CoV-2 replication in vivo” value (SARS-CoV-2 [5]; oral administration of GS-441524, mouse model) is on record?
**A.** inhibit SARS-CoV-2 replication in vivo

**Q.** And the “Bloodstream concentration of GS-441524 relative to RDV” value [6]?
**A.** 1000 fold

**Q.** What about the “Lung concentration of GS-441524 relative to its predicted EC50” value [7] of the same compound?
**A.** 10 fold

**Q.** And the “Substrate of MRP4” value [8]?
**A.** not a substrate

**Q.** What about the “Lung concentration of GS-441524 relative to its predicted EC50” value [9] of the same compound?
**A.** 10 fold

**Q.** Which IC50 (RdRp of SARS-CoV-2) does the source give for `N#C[C@@]1(c2ccc3c(N)ncnn23)O[C@H](COP(=O)(O)OP(=O)(O)OP(=O)(O)O)[C@@H](O)[C@H]1O` [GS-443902] here?
**A.** 0.032 µM

**Q.** For `CCN(CCO)CCCC(C)Nc1ccnc2cc(Cl)ccc12` (centres unmarked) [HCQ, hydroxychloroquine], which “EC50, inhibit SARS-CoV-2 replications in vitro” value (SARS-CoV-2 [1]) is on record?
**A.** low micromolar

**Q.** What about the “Inhibition of M^pro activities at 200 μM” value (SARS-CoV-2 M^pro) of the same compound?
**A.** slightly inhibited

**Q.** What about the “Infectious titers in lungs” value (SARS-CoV-2 [2]) of the same compound?
**A.** failed to reduce infectious titers

**Q.** And the “Infectious titers in lungs” value (SARS-CoV-2 [10])?
**A.** failed to reduce infectious titers

**Q.** What about the “Drug accumulation with verapamil (P-gp inhibitor)” value (Vero E6 cells; Vero E6 cells) of the same compound?
**A.** facilitated accumulation

**Q.** With `CCC(CC)COC(=O)[C@H](C)N[P@](=O)(OC[C@H]1O[C@@](C#N)(c2ccc3c(N)ncnn23)[C@H](O)[C@@H]1O)Oc1ccccc1` [RDV, Remdesivir] as the compound, how does the “Drug accumulation with ceefourin (MRP4 inhibitor)” value (A549-ACE2 cells) read?
**A.** Neither verapamil nor ceefourin changed RDV accumulation

**Q.** And the “Drug accumulation with verapamil (P-gp inhibitor)” value (A549-ACE2 cells)?
**A.** Neither verapamil nor ceefourin changed RDV accumulation

**Q.** And the “Virus titer in the lung / antiviral activity in vivo” value (SARS-CoV-2 [5]; RDV, mouse)?
**A.** successfully reduce virus titer in the lung; also recorded: strong antiviral activities

**Q.** And the “Substrate of MRP4” value [8]?
**A.** substrate

**Q.** What about the “Antiviral activity in vivo” value (SARS-CoV-2 [10]; RDV) of the same compound?
**A.** strong antiviral activities

**Q.** What about the “Drug accumulation with ceefourin (MRP4 inhibitor)” value (Vero E6 cells; Vero E6 cells) of the same compound?
**A.** significantly increased RDV accumulation

**Q.** What about the “Drug accumulation with verapamil (P-gp inhibitor)” value (Vero E6 cells; Vero E6 cells) of the same compound?
**A.** significantly increased RDV accumulation

**Q.** Which Cytotoxicity (Calu-3 cells) does the source give for `COc1ccc(CCN(C)CCCC(C#N)(c2ccc(OC)c(OC)c2)C(C)C)cc1OC` (centres unmarked) [verapamil] here?
**A.** strong cytotoxicity
